From ChEMBL document CHEMBL3860043, “Non-Acidic Free Fatty Acid Receptor 4 Agonists with Antidiabetic Activity” (J Med Chem, 2016)
Values after ≈ are worked out from the molar mass of the structure shown. Active and inactive are the calls of the source. The rule behind the calls is not given here.

Columns and labels:
[1] = organism: Homo sapiens; assay: Selectivity for human FFA4 over FFA3 (unknown origin)
[2] = Effect on water intake level in wild type DIO mouse at 10 mg/kg, po dosed daily over 3 week period administered 15 mins before oral glucose challenge on first day measured after 21 days; assay type: ADME, organism-based; details: in vivo, 504 h
[3] = test system: Mus musculus; assay: Reduction in plasma glucose level in wild type DIO mouse at 10 mg/kg, po dosed daily over 3 week period administered 15 mins before oral glucose challenge on first day by OGTT method; assay type: functional, organism-based
Procedure, shortened: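 Male wild-type and FFA4(-/-) littermates (C57Bl6 background) fed 63% high-fat diet from 6 weeks of age for 5 months. On day 0, fasted 5 h, dosed 10 mg/kg po, then given glucose 3 g/kg po 15 min later. Tail blood sampled from -30 to 180 min; glucose measured in duplicate by colorimetric glucose oxidase assay. n=9 per group; two-way ANOVA with Bonferroni post hoc test.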

[4] = test system: Mus musculus; assay: Increase in plasma insulin level in wild type DIO mouse at 10 mg/kg, po dosed daily over 3 week period administered 15 mins before oral glucose challenge on first day measured 30 mins after glucose challenge by ELISA; assay type: functional, organism-based
[5] = Lipophilicity, log D of the compound at pH 7.4; assay type: physicochemical; details: buffer
[6] = organism: Homo sapiens; assay: Selectivity for human FFA4 over human FFA1
[7] = target: T1, Free fatty acid receptor 4 (Homo sapiens, UniProt Q5NUL3); assay: Agonist activity at human FFA4 expressed in human Flp-In T-REx293 cells by Fura2-AM dye based calcium mobilization assay; assay type: functional, cell-based
T1 sequence (Q5NUL3 whole entry): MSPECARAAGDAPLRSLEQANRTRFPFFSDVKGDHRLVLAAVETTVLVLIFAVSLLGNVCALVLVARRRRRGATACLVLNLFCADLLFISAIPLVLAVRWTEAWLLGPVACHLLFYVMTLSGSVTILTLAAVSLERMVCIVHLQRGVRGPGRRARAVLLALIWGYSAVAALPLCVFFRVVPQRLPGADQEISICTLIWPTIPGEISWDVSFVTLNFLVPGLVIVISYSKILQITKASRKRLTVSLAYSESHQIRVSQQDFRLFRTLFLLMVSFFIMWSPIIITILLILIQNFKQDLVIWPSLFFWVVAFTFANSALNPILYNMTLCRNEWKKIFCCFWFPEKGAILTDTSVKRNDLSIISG
Procedure, shortened: (§1)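 Flp-In T-REx 293 cells with doxycycline-inducible human FFA4 seeded at 50000 cells/well and induced overnight with 100 ng/ml doxycycline. Loaded with Fura2-AM for 45 min, washed three times in HBSS, equilibrated 15 min, then ligand added. Emission at 510 nm with 340/380 nm excitation; response is the change in 340:380 ratio. Efficacy relative to 100 µM reference agonist; 2-4 independent experiments, sigmoidal fits.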

[8] = Effect on food intake level in wild type DIO mouse at 10 mg/kg, po dosed daily over 3 week period administered 15 mins before oral glucose challenge on first day measured after 21 days; assay type: ADME, organism-based; details: in vivo, 504 h
[9] = test system: Mus musculus; assay: Toxicity in FFA4 (-/-) DIO mouse assessed as weight gain in at 10 mg/kg, po dosed daily over 3 week period administered 15 mins before oral glucose challenge on first day measured after 21 days; assay type: organism-based; details: in vivo, 504 h
[10] = target: T2, Free fatty acid receptor 4 (Homo sapiens) (UniProt Q5NUL3); assay: Agonist activity at human FFA4 expressed in human Flp-In T-REx293 cells by Fura2-AM dye based calcium mobilization assay relative to 100 uM […]; assay type: functional, cell-based; procedure, shortened: as §1
T2 sequence (whole entry): T1 sequence (Q5NUL3 whole entry)

[11] = target: T2, Free fatty acid receptor 4 (Homo sapiens); assay: Agonist activity at C-terminal YFP-tagged human FFA4 expressed in HEK293 cells in presence of coelentrazine h by BRET based beta-arrestin-2 interaction assay relative to 100 uM […]; assay type: cell-based
Procedure, shortened: (§2)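 HEK293 cells co-transfected with C-terminal eYFP-fused human FFA4 and β-arrestin-2–Renilla luciferase; plated 24 h post-transfection, used 24 h later. After an HBSS wash, coelenterazine h (2.5 µM) for 15 min, with ligands present for the final 5 min, 37 °C. BRET taken as the 535/475 nm emission ratio. Efficacy relative to 100 µM reference agonist. Three-parameter sigmoidal fits; mean ± S.E. of 2-4 independent experiments.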

[12] = test system: Mus musculus; assay: Toxicity in FFA4 (-/-) DIO mouse assessed as reduction in body weight at 10 mg/kg, po dosed daily over 3 week period administered 15 mins before oral glucose challenge on first day measured after 21 days; assay type: organism-based; details: in vivo, 504 h
[13] = target: T1, Free fatty acid receptor 4; assay: Agonist activity at C-terminal YFP-tagged human FFA4 expressed in HEK293 cells in presence of coelentrazine h by BRET based beta-arrestin-2 interaction assay; assay type: cell-based; procedure, shortened: as §2
[14] = Solubility in PBS buffer; assay type: physicochemical
[15] = test system: Mus musculus; assay: Toxicity in wild type DIO mouse assessed as reduction in body weight at 10 mg/kg, po dosed daily over 3 week period administered 15 mins before oral glucose challenge on first day measured after 21 days; assay type: organism-based; design: scale not given: the % may be the effect or the level left; details: in vivo, 504 h
[16] = Solubility in FaSSIF solution; assay type: physicochemical
[17] = Effect on water intake level in FFA4 (-/-) DIO mouse at 10 mg/kg, po dosed daily over 3 week period administered 15 mins before oral glucose challenge on first day measured after 21 days; assay type: ADME, organism-based; details: in vivo, 504 h
[18] = test system: Mus musculus; assay: Reduction in fasting plasma insulin level in wild type DIO mouse at 10 mg/kg, po dosed daily over 3 week period administered 15 mins before oral glucose challenge on first day measured after 21 days by ELISA; assay type: functional, organism-based
Procedure, shortened: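 DIO wild-type and FFA4(-/-) littermates (63% fat diet for 5 months) dosed 10 mg/kg po once daily for 21 days. Fasting blood collected into EDTA and spun at 3,000 g for 5 min at 4 °C; plasma stored at -80 °C. Insulin measured in duplicate by murine insulin ELISA, absorbance at 450 nm.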

[19] = target: T3, Free fatty acid receptor 4 (Mus musculus, UniProt Q7TMA4); assay: Agonist activity mouse FFA4 by Gq-dependent calcium mobilization assay; assay type: functional
T3 sequence (Q7TMA4 whole entry): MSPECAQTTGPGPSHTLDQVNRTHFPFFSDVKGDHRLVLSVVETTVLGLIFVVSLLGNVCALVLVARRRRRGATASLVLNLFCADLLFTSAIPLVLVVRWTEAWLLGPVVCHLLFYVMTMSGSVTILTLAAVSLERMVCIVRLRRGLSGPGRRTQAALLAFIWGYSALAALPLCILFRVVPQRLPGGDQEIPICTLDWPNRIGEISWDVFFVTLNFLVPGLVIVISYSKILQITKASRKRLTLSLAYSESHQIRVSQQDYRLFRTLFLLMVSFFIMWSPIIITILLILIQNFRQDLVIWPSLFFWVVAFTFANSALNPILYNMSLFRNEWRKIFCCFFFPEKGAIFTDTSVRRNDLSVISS

[20] = test system: Mus musculus; assay: Reduction in glucose level in wild type DIO mouse at 10 mg/kg, po dosed daily over 3 week period administered 15 mins before oral glucose challenge on first day measured after 21 days by OGTT method; assay type: functional, organism-based
[21] = target: T3, Free fatty acid receptor 4; assay: Agonist activity mouse FFA4 by BRET based beta-arrestin-2 interaction assay
Procedure, shortened: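 Mouse FFA4 fused C-terminally to eYFP, co-transfected into HEK293 cells with β-arrestin-2–Renilla luciferase. After an HBSS wash, coelenterazine h (2.5 µM) for 15 min, with ligand added for the last 5 min, 37 °C. BRET read as the 535/475 nm luminescence ratio. Three-parameter sigmoidal curve fitting; 2-4 independent experiments.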

[22] = target: Free fatty acid receptor 1 (Homo sapiens, UniProt O14842); assay: Antagonist activity against human FFA1 expressed in human Flp-In T-REx293 cells assessed as as reduction in TUG424-induced response by Fura2-AM dye based calcium mobilization assay; assay type: functional, cell-based
Procedure, shortened: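 Flp-In T-REx 293 cells with inducible human FFA1, seeded at 50000 cells/well and induced with 100 ng/ml doxycycline after 3-4 h adherence. Next day loaded with Fura2-AM for 45 min, washed, then preincubated 15 min in HBSS with test ligand before 300 nM agonist challenge. Fura2 340:380 ratio change read at 510 nm emission. Inhibition expressed as % reduction of the agonist response.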

[23] = organism: Homo sapiens; assay: Selectivity for human FFA4 over FFA2 (unknown origin)
[24] = Effect on food intake level in FFA4 (-/-) DIO mouse at 10 mg/kg, po dosed daily over 3 week period administered 15 mins before oral glucose challenge on first day measured after 21 days; assay type: ADME, organism-based; details: in vivo, 504 h
[25] = test system: Mus musculus; assay: Reduction in plasma glucose level in mouse at 10 mg/kg, po dosed 15 mins before oral glucose challenge by OGTT method; assay type: functional, organism-based
Procedure, shortened: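 Mice fasted 5 h and given compound orally at 10 mg/kg, 15 min before an oral glucose load of 3 g/kg. Tail-tip blood sampled under local anesthetic 30 min before and immediately before the load, and at 30, 60, 90, 120 and 180 min after it. Glucose measured in duplicate by glucose oxidase colorimetric assay; n=6 mice per group.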

Free fatty acid receptor 1, sequence (O14842 whole entry): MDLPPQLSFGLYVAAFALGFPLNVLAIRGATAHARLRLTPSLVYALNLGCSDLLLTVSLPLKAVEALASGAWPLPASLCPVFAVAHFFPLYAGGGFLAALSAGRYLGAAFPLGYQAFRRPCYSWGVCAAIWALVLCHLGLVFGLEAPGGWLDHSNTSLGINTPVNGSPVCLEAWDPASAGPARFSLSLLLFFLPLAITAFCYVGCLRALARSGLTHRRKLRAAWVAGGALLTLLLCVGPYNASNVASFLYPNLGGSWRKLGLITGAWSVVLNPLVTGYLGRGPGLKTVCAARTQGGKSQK

In the case of `O=S1(=O)c2ccccc2CN1c1cc(F)cc(Oc2ccccn2)c1`, the Selectivity ratio [1] is reported as over 300, the Activity [2] is reported as “Non-Toxic” and the Activity [3] is reported as “Active”. The Activity [4] was “Active”, the logD [5] was 3.17 and the Selectivity ratio [6] was over 300. The EC50 [7] was 234 nM, the Activity [8] was “Non-Toxic” and the Activity [9] was “Non-Toxic”. The Emax [10] was 130%, the Emax [11] was 98% and the Activity [12] was “Non-Toxic”. For the same compound, the EC50 ([13]; read-out: EC50) was 128 nM, the EC50 ([13]; read-out: pEC50 (converted)) was 123 nM and the solubility [14] was 1.3 µM (≈ 0.463 µg/mL). For the same compound, the Activity [15] was 7 to 9%, the solubility [16] was 14 µM (≈ 4.99 µg/mL) and the Activity [17] was “Non-Toxic”. For the same compound, the Activity [18] was “Active”, the EC50 [19] was 148 nM and the Activity [20] was “Active”. The EC50 [21] was 479 nM, the IC50 [22] was over 100000 nM and the Selectivity ratio [23] was over 300. The Activity [24] was “Non-Toxic” and the Activity [25] was “Active”.
